# According to publication PMC8277681 (Molecular imaging and biology, 2021):
# Target: mGluR2 (Rattus norvegicus, UniProt P31421)
# Experiment: PET imaging of brain uptake and blocking in rats
# Type: in vivo, Sprague Dawley rats
# Details: blocker 4 mg/kg i.v. 10 min before [18F]8, 1–10 min time window
# Method in brief: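 Male Sprague Dawley rats (275–400 g) under isoflurane/nitrous oxide (1.0–1.5% isoflurane), tail vein catheterized. Dynamic 60-min PET started at i.v. injection of the 18F radioligand (20–41 MBq). Unlabeled blocker in saline with 10% ethanol and 10% Tween 20 was given 4 mg/kg i.v. 10 min before the radioligand. Percent change in regional brain uptake versus baseline scans was taken at 1–10 min.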
# Sequence of mGluR2 (P31421 19-872): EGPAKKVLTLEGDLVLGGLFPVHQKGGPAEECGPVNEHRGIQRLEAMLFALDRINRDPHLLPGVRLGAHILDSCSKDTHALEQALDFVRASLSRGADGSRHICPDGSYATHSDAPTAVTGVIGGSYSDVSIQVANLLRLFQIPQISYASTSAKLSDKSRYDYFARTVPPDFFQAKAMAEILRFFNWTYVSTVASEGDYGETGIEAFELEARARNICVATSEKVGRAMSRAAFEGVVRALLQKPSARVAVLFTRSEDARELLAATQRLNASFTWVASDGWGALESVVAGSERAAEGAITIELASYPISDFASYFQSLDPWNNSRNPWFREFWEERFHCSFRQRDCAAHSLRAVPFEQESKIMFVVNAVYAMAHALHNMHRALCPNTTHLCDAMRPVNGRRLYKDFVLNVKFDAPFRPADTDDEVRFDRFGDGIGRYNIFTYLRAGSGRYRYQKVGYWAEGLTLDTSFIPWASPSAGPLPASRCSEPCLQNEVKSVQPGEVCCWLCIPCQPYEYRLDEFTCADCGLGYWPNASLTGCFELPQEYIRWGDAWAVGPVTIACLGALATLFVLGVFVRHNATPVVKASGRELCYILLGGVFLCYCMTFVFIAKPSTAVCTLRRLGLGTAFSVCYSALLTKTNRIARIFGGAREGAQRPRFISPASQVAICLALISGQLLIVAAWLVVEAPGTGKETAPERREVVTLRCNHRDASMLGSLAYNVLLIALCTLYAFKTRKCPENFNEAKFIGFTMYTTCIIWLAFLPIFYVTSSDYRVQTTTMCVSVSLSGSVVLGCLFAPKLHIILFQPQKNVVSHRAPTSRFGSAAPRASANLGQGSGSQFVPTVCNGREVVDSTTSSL
smiles,measurement,value
"Fc1ccc(N2CCN(Cc3ccn4c(CC5CC5)nnc4c3C(F)(F)F)CC2)c(F)c1 [compound 8, 8-trifluoromethyl-3-cyclopropylmethyl-7-[(4-(2,4-difluorophenyl)-1-piperazinyl)methyl]-1,2,4-triazolo[4,3-a]pyridine]",decrease of [18F]8 uptake in cerebellum (blocking effect),18.8%
